Test results reported in ChEMBL document CHEMBL1629477, “Efficient synthesis of 6-(hetero)arylthieno[3,2-b]pyridines by Suzuki-Miyaura coupling. Evaluation of growth inhibition on human tumor cell lines, SARs and effects on the cell cycle” (2010).

What was measured:
Format in all cases: functional
[1] = tested on: A-375; assay: Growth inhibition of human A375 cells after 48 hrs by sulforhodamine B assay; conditions: A-375, 48 h
Procedure, shortened: (§1)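 Cells kept adherent in RPMI-1640 with 5% heat-inactivated FBS, 2 mM glutamine and penicillin/streptomycin at 37 °C, 5% CO₂. Seeded at 1.5 × 10⁵ cells/mL (MCF-7) or 0.75 × 10⁵ cells/mL (A375-C5, NCI-H460), then grown 24 h. Exposed 48 h to five serial dilutions from up to 150 µM, DMSO ≤0.25%. SRB stain, absorbance 492 nm. GI₅₀ is 50% net growth inhibition; three experiments in duplicate; doxorubicin positive control.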

[2] = tested on: MCF7; assay: Growth inhibition of human MCF7 cells after 48 hrs by sulforhodamine B assay; conditions: MCF7, 48 h; procedure, shortened: as §1
[3] = tested on: NCI-H460; assay: Growth inhibition of human NCI-H460 cells after 48 hrs by sulforhodamine B assay; conditions: NCI-H460, 48 h; procedure, shortened: as §1
[4] = tested on: NCI-H460; assay: Cell cycle arrest in human NCI-H460 cells assessed as accumulation at G2/M phase after 48 hrs by flow cytometry
Procedure, shortened: (§2)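 NCI-H460 cells plated at 0.75 × 10⁵ cells/mL, then exposed 48 h to GI₅₀ or 2 × GI₅₀ concentrations (from the SRB assay). Controls were medium only (blank) and DMSO solvent. Cells were harvested, fixed in 70% ethanol and resuspended in PBS. G1/G0, S and G2/M fractions were read by flow cytometry. Three independent experiments in duplicate, mean ± SD.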

[5] = tested on: NCI-H460; assay: Cell cycle arrest in human NCI-H460 cells assessed as accumulation at G1 phase after 48 hrs by flow cytometry; procedure, shortened: as §2

| SMILES | GI50 [1] [µM] | GI50 [2] [µM] | GI50 [3] [µM] | Activity [4] [%] | Activity [5] [%] |
| --- | --- | --- | --- | --- | --- |
| COC(=O)c1sc2cc(-c3cc(OC)cc(OC)c3)cnc2c1N | 82 | 56.6 | 31.8 | – | – |
| COC(=O)c1sc2cc(-c3ccc(N)cc3)cnc2c1N | 80.8 | 108 | 37.1 | – | – |
| COC(=O)c1sc2cc(-c3cccc(N)c3)cnc2c1N | > 150 | > 150 | > 150 | – | – |
| COC(=O)c1sc2cc(-c3ccccc3N)cnc2c1N | 2.5 | 4.2 | 3.8 | 12 | – |
| COC(=O)c1sc2cc(-c3ccc(C(F)(F)F)cc3)cnc2c1N | > 150 | > 150 | > 150 | – | – |
| COC(=O)c1sc2cc(-c3ccc(OC)cc3)cnc2c1N | > 150 | > 150 | > 150 | – | – |
| COC(=O)c1sc2cc(-c3ccsc3)cnc2c1N | 12.1 | 12.7 | 12.4 | – | – |
| COC(=O)c1sc2cc(-c3cccs3)cnc2c1N | > 150 | 26.9 | 18 | – | – |
| COC(=O)c1sc2cc(-c3ccc(-c4cccs4)s3)cnc2c1N | > 75 | 1 | 0.7 | – | 15 |
| COC(=O)c1sc2cc(-c3ccoc3)cnc2c1N | > 120 | > 120 | > 120 | – | – |
| COC(=O)c1sc2cc(-c3cnn(C)c3)cnc2c1N | > 150 | > 150 | > 150 | – | – |
| COC(=O)c1sc2cc(-c3cccnc3)cnc2c1N | > 112 | > 112 | > 112 | – | – |
| COC(=O)c1sc2cc(-c3ccc(OC)nc3)cnc2c1N | > 37.5 | > 37.5 | > 37.5 | – | – |
| COC(=O)c1sc2cc(-c3cnc(OC)nc3OC)cnc2c1N | > 75 | > 75 | > 75 | – | – |
| COC(=O)c1sc2cc(-c3ccc4ccccc4c3)cnc2c1N | 95.6 | 50.9 | 43.5 | – | – |
| COC(=O)c1sc2cc(-c3cnc4ccccc4c3)cnc2c1N | 9.1 | 9.8 | 9.5 | – | – |
| COC(=O)c1sc2cc(-c3cncc4ccccc34)cnc2c1N | 10.1 | 10.7 | 7.7 | – | – |
| COC(=O)c1sc2cc(-c3ccc4ncccc4c3)cnc2c1N | > 150 | > 150 | > 150 | – | – |
| COC(=O)c1sc2cc(-c3ccc4c(ccn4C)c3)cnc2c1N | 21.2 | 23 | 20.3 | – | – |
| COC(=O)c1sc2cc(-c3ccc(C#N)cc3)cnc2c1N | > 75 | > 75 | > 75 | – | – |
| COC(=O)c1sc2cc(-c3ccc(C(C)=O)cc3)cnc2c1N | > 150 | > 150 | > 150 | – | – |
